Screens as filed in PubChem BioAssay.
Hits are enriched below; roughly 1.6% of the tested compounds scored in any of these assays.
Wee1 stabilizer: inhibitors of human Wee1 degradation | HeLa Luc-Wee1K328M stability, luciferase luminescence; 100% = proteasome inhibitor MG132 effect | reporter increase, % at 5 µM | hit rate 1.2% among 220,000;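 active = activation above the mean of all tested compounds plus 3 SD, set per screening run, cut at about 8.8% in these data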;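 also: cells exposed to compound for 20 h before luminescence read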
Target sequence (P30291 whole entry K328M): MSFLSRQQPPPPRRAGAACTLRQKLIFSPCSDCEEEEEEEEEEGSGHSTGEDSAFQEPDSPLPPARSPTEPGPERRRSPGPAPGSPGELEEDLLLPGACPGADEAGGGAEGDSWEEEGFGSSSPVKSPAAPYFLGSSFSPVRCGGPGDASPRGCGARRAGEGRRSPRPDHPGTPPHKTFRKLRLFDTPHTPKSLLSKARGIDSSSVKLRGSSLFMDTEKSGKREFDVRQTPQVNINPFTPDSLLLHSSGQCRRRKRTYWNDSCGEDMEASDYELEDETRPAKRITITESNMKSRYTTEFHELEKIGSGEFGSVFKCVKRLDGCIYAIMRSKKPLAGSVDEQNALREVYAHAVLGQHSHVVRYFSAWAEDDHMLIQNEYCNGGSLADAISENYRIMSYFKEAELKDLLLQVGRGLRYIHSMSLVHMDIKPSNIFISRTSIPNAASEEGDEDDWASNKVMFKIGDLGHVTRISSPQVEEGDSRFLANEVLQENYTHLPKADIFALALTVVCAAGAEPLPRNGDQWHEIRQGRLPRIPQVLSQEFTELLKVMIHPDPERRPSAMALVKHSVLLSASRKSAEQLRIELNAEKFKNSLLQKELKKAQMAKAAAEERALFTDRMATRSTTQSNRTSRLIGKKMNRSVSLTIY
L929 necroptosis: blocks zVAD induced death of L929 cells; L929 zVAD necroptosis rescue, ATP luminescence, 24 h; with zVAD 60 µM; viability rescue, % at 10 µM; hit rate 0.38% among 220,000;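 active = activation, scaled between plate controls, above about 75%, limit read from the data; inactive = activation under that limit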
Pf gamet viab: kills late stage P. falciparum gametocytes; P. falciparum stage V gametocytes, ATP luminescence, 24 h; inhibition, % at 10.9 µM; hit rate 0.065% among 150,000; AID 743093;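 active = inhibition above the mean plus 3 SD of compounds within the control limits, set per campaign, cut at about 38% in these data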
TNF necrop inh: TNF-alpha cell death inhibition in Jurkat FADD-/- cells; Jurkat FADD-/- TNF necroptosis rescue, ATP luminescence, 24 h; 0 = TNF only, 100 = no-TNF cells; activation (protection from cell death), % at 10 µM; hit rate 0.068% among 220,000; AID 463075;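 active = activation, meaning protection from cell death, of at least 50% relative to plate controls; inactive = activation below 50%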;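 also: necroptosis triggered by 40 ng/mL TNF-alpha added together with compound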
Mdm2 ligase inh: Mdm2 E3 ligase (human) inhibition; cell-based MDM2 ubiquitination luciferase reporter, 2 h; 0 = plate control, 100 = twice control, blank-subtracted; hit rate 0.11% among 210,000; AID 1230; signal enhancement, % at 5 µM; Q00987;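 active = signal enhancement of 30% or more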;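 also: luminescence tracks abundance of the self-degrading MDM2-luciferase fusion protein; higher signal means inhibition of MDM2 E3 ligase activity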
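Material: Stable MDM2–luciferase fusion reporter cells | Amount: 2000 cells seeded into each well | Dosing: One concentration, 5 µM, with 0.2% DMSO | Incubation: 4 h cell settling then 2 h compound exposure, 37 °C | Measured by: Luciferase luminescence | Read-out basis: % enhancement relative to plate controls after blank subtraction | Benchmarks: Control and blank well means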
Wee1 stab conf: human Wee1 degradation inhibition, confirmation | shares compounds with Wee1 stabilizer | HeLa Luc-Wee1K328M degradation, luminescence; vehicle 0%, proteasome-blocked wells 100% | activation, % at 5 µM | hit rate 4% among 1,100; in the data active = activation above about 8.9%
zVAD necrop conf: confirmed blocker of zVAD induced death in L929 cells | activation (protection from necroptosis), % at 10 µM | hit rate 16% among 760 | L929 zVAD-induced necroptosis rescue, ATP luminescence, 24 h | shares compounds with L929 necroptosis;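 active = mean protection from necroptosis of at least 50% over duplicate tests; inactive = mean protection below 50%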
Large screens that a line does not name were inactive (follow-up assays come after a bar, where shown).

CN(C(=O)Oc1ccc(C(C)(C)C)cc1)c1ccccc1	none
CCN(CC)C(=O)c1ccc(NC(=O)c2cccc(F)c2)cc1	Wee1 stabilizer 8.8
CC(=O)OC[C@]12CCC(C)=C[C@H]1O[C@@H]1[C@H](O)[C@@H](OC(C)=O)[C@@]2(C)[C@]12CO2	L929 necroptosis 95 (no result: Wee1 stabilizer, Pf gamet viab) | zVAD necrop conf 82
O=C(Nc1ccc(Cl)cc1)Nc1nccs1	L929 necroptosis 86 | zVAD necrop conf inactive
c1ccc2c(CN3CCN(C4CCCCC4)CC3)c[nH]c2c1	Wee1 stabilizer 11 (no result: Pf gamet viab)
CC(C)CCOC(=O)c1c(N)n(CC2CCCO2)c2nc3ccccc3nc12 (stereo unspecified)	Wee1 stabilizer 10
COc1ccc(-c2cc(=O)c3c(OC)c(OC)c(OC)cc3o2)cc1	Wee1 stabilizer 9.3 (no result: Pf gamet viab)
O=C(COC(=O)Cc1ccccc1)NC12CC3CC(CC(C3)C1)C2	none (no result: Pf gamet viab)
CC(C)N1C(=O)/C(=C/C=C/c2ccco2)C(=O)N(Cc2ccco2)C1=O	none
COC(=O)c1ccc(C(C(=O)NC2CCCCC2)N(CCN2CCOCC2)C(=O)Cc2cccs2)cc1 (stereo unspecified)	none
Cc1ccc(-n2c(/C=C/c3ccc4c(c3)OCO4)nc3ccccc3c2=O)cc1	Wee1 stabilizer 11 | Wee1 stab conf inactive
O=C1C2CCCN2C(c2ccncc2)N1c1ccc(Cl)c(Cl)c1 (stereo unspecified)	none
Cc1ccc2occ(CN3CC4CC(C3)c3cccc(=O)n3C4)c(=O)c2c1 (stereo unspecified)	none
CC(C(=O)Nc1ccc(Br)cc1C(=O)c1ccccc1)N1CCOCC1 (stereo unspecified)	none (no result: Pf gamet viab)
CC1=C(C(=O)N2CCC3(CC2)OCCO3)C2(CCC(C)CC2)OC1=O (stereo unspecified)	none
CSc1nc(N2CCN(C)CC2)c2ccccc2n1	Wee1 stabilizer 15 | Wee1 stab conf inactive
O=C(C(=O)N1CCOCC1)c1cn(Cc2ccccc2Cl)c2ccccc12	none
O=c1c2ccccc2nc(/C=C/c2ccc(O)cc2)n1-c1cccc(O)c1	Wee1 stabilizer 12 (no result: Pf gamet viab) | Wee1 stab conf inactive
COC(=O)C1=C(c2cc3ccccc3s2)C[C@@H]2CC[C@H]1N2C(=O)NCCS(C)=O (stereo partly specified)	none (no result: Wee1 stabilizer, L929 necroptosis, TNF necrop inh, Mdm2 ligase inh)
CCCN1CCC(NC2CCC(O)CC2)CC1 (stereo unspecified)	none (no result: Wee1 stabilizer, L929 necroptosis, TNF necrop inh, Mdm2 ligase inh)
COc1ccccc1OCCCn1cc(C(=O)C2CC2)c2ccccc21	none
CCCCCCCSc1cc(OC)c(CCNC)cc1OC	none
O=C1NC(=O)N(c2cccc(Cl)c2)C(=O)/C1=C\c1ccc(Sc2nc3ccccc3[nH]2)o1	Wee1 stabilizer 11 (no result: Mdm2 ligase inh)
CCCCCn1c(=O)c(C(=O)Nc2nc3ccccc3[nH]2)c(O)c2ccccc21	Wee1 stabilizer 10
CCN1CCN(c2nc3ccccc3s2)CC1	Wee1 stabilizer 15 (no result: Pf gamet viab) | Wee1 stab conf inactive
CN1C2CCC1CC(OC(=O)c1ccc([N+](=O)[O-])cc1)C2 (stereo unspecified)	Wee1 stabilizer 13 | Wee1 stab conf inactive
O=C(O)c1nonc1-c1nonc1C(=O)O	Wee1 stabilizer 18
C=C1C(=O)O[C@@H]2C[C@@H](C)[C@@H]3C=CC(=O)[C@@]3(C)[C@@H](O)[C@H]12	L929 necroptosis 94, TNF necrop inh 53, Mdm2 ligase inh 53 (no result: Wee1 stabilizer, Pf gamet viab)
O=C(CN1CC=C(c2ccccc2)CC1)Nc1cc(Cl)ccc1Cl	none
CCCCN1C(=O)C(C2c3ccccc3C(=O)N2Cc2ccccc2)C(=O)NC1=S (stereo unspecified)	Wee1 stabilizer 9.9
CC1CC(OC(=O)c2ccccc2)CC(C)N1C (stereo unspecified)	none
Cc1ccc2ccccc2c1NC(=O)CNC1CCCCC1	Wee1 stabilizer 10 (no result: Pf gamet viab)
COc1ccc(-c2cc(=Nc3ccccc3)c3cc(C)ccc3o2)cc1	none (no result: Mdm2 ligase inh)
O=P(c1ccccc1)(c1nc2ccccc2s1)N1CCOCC1 (stereo unspecified)	none
O=C(C(=O)N1CCOCC1)c1cn(Cc2ccc(F)cc2)c2ccccc12	Wee1 stabilizer 12 (no result: Mdm2 ligase inh) | Wee1 stab conf inactive
C/C1=C\[C@@H](C)C/C=C/[C@H]2[C@@H]3O[C@]3(C)[C@@H](C)[C@H]3[C@H](Cc4c[nH]c5ccccc45)NC(=O)[C@]32C(=O)/C=C/C(=O)[C@@H]1O	Mdm2 ligase inh 33 (no result: Pf gamet viab)
CCOC(=O)C1=C(N)OC(C)=C(C(=O)OCCOC)C12C(=O)Nc1ccccc12 (stereo unspecified)	none (no result: Pf gamet viab)
O=C(/C=C/c1ccccc1)c1c(O)n(CCc2ccccc2)c(=O)[nH]c1=O	L929 necroptosis 83 | zVAD necrop conf inactive
NC1=NC(=O)C(c2ccccc2)O1 (stereo unspecified)	Wee1 stabilizer 10 (no result: L929 necroptosis, Pf gamet viab, TNF necrop inh, Mdm2 ligase inh)
Cc1ccc(S(=O)(=O)N2CCCCC2)cc1NC(=O)CN1CC=C(c2ccccc2)CC1	Wee1 stabilizer 9.2
COc1cc(C=C2C(=O)NC(=O)NC2=O)ccc1OCc1ccc([N+](=O)[O-])cc1	Wee1 stabilizer 12
CC1=CC2/C=C(\C)CCC(O)C(O)/C=C/C(=O)C23C(=O)NC(CC(C)C)C3C1C (stereo unspecified)	none (no result: Pf gamet viab)
O=C(/C=C/c1ccc2c(c1)OCO2)c1c(O)n(CCc2ccccc2)c(=O)[nH]c1=O	none
O=C1NC(=O)C2(Cc3c(nc4ccccn4c3=O)N3CCCCCC32)C(=O)N1Cc1ccccc1 (stereo unspecified)	none (no result: Pf gamet viab)
Cn1c2ccccc2c2c(C(=O)N3CCC4(CC3)OCCO4)cn(C3CCCCC3)c(=O)c21	none (no result: Pf gamet viab)
O=C(c1ccc(C(F)(F)F)cc1)C1CCCN(Cc2ccncc2)C1 (stereo unspecified)	none
CCc1ccccc1NC(=O)CNC1CCCCC1	none
CCN1C(=O)C(=C/C=C/c2ccco2)C(=O)N(CC)C1=S	Mdm2 ligase inh 47
